Compound activity deposited in PubChem BioAssay by Broad Institute.
SR-BI HDL uptake – inhibitors of SR-BI mediated HDL lipid uptake, primary screen, ldlA[mSR-BI] cells, fluorescence, single point; ldlA[mSR-BI] CHO cells, DiI-HDL uptake fluorescence, 3 h; Scavenger receptor class B member 1 (Mus musculus), Q61009; hit rate 0.96% among 320,000; AID 488896, 2010; inhibition, % at 12.5 µM;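 active = mean replicate inhibition of at least 70% and a set share of replicates each scoring 70 or more; inconclusive = meets just one of the two criteria; inactive = fails both criteria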
Target sequence (Q61009 whole entry, looked up): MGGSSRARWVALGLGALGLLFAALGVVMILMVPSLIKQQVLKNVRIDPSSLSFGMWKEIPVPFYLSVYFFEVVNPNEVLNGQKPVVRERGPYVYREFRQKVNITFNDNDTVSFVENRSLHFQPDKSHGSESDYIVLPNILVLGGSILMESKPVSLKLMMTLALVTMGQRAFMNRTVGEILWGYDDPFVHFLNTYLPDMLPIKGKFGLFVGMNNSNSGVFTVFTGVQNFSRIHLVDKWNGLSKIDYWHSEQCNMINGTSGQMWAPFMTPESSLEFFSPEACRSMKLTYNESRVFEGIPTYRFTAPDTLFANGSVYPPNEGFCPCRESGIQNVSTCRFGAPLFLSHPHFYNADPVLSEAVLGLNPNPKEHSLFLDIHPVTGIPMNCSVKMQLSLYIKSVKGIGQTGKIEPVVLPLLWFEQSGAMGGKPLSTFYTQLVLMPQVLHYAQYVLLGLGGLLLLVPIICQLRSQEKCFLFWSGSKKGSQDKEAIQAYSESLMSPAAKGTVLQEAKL
SR-BI DiI-HDL act – activators of SR-BI mediated DiI-HDL uptake, primary screen, ldlA[mSR-BI] CHO cells, DiI fluorescence; 3 h; 100 = double the neutral-control signal; activation, % at 12.5 µM; hit rate 0.096% among 320,000;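 active = mean replicate activation of at least 60% and every replicate at or above 60%; inconclusive = mean or all-replicate condition met, but not both; inactive = mean below 60% and not all replicates reaching 60%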
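System: LDL receptor-deficient CHO ldlA cells overexpressing murine SR-BI | Timing: 3 h uptake period with compound, 37 °C | Medium: HEPES-buffered (25 mM, pH 7.4) F12 plus 0.5% BSA | Dosing: Single-point compound dose | Signal: Bottom-read fluorescence, 550/595 nm | Read-out: Retained DiI signal reflecting DiI-HDL uptake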
CAL PDZ FP-1 – CAL PDZ peptide-binding inhibitors, primary screen, biochemical, fluorescence polarization, Cer-tagged CAL PDZ, HTS | Golgi-associated PDZ and coiled-coil motif-containing protein (Homo sapiens), Q9HD26 | purified CAL PDZ, TMR-peptide fluorescence polarization, 1 h | inhibition, % at 20 µM | hit rate 0.02% among 330,000 | AID 504414, 2011;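 active = highest replicate inhibition of at least 40%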
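Control set: unlabelled peptide and DMSO controls / Material: purified CerCALP PDZ construct / Timing: 1 h incubation at room temperature before polarization reading / Doses: 20 µM, one dose / Detection: fluorescence polarization (mP)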
miR-122 sensor – miR-122 Renilla sensor signal increase in Huh7, primary screen, miR-122 inhibitor project, cell-based, single point, plate reader. hit rate 0.3% among 340,000. activation (reporter increase), % at 12.5 µM. Huh7 miR-122 Renilla luciferase sensor, 48 h; neutral wells = 0, positive control = 100;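 active = mean replicate activation score at least 90 and every replicate individually at or above 90; inconclusive = only one of the two criteria met; inactive = neither criterion met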;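 also: higher luciferase means less miR-122 activity so hits act as miR-122 inhibitors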
ARNT-TACC3 inh – disruptors of ARNT/TACC3 protein interaction, primary screen, biochemical, AlphaScreen, single concentration. AlphaScreen His-ARNT PAS-B/GST-TACC3 binding, luminescence; TACC3 fragment carries E629A point mutation. inhibition, % at 9.99 µM. hit rate 0.66% among 390,000. AID 623870, 2012;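 active = mean inhibition of replicates at least 50% and at least half of replicates each reaching 50%; inconclusive = half or more replicates reach 50% but mean below 50%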
CAL PDZ FP-2 – untagged CAL PDZ binding inhibitors, primary screen, biochemical, fluorescence polarization, HTS; inhibition, % at 24.9 µM; hit rate 0.92% among 300,000; purified CAL PDZ, TMR-peptide fluorescence polarization, 1 h; Golgi-associated PDZ and coiled-coil motif-containing protein (Homo sapiens), Q9HD26;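 active = mean inhibition of at least 30% with at least half of replicates also reaching 30%; inconclusive = no clear call, values can overlap the other calls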
Large screens that a line does not name were inactive. Hits are enriched below; roughly 2.1% of the tested compounds scored in any of these assays.

O=C(CN1CCN(C(=O)c2ccco2)CC1)Nc1ccc(F)cc1F	CAL PDZ FP-2 89
CCOc1ccc(NS(=O)(=O)c2ccc(NC(=S)NC(=O)C(C)C)cc2)cc1	miR-122 sensor 115
COc1ccc(NS(=O)(=O)c2ccc(NC(=S)NC(=O)C(C)C)cc2)cc1	miR-122 sensor inconclusive
CNC[C@@H]1OCCCC[C@H](C)Oc2ccc(NC(=O)c3ccccc3)cc2C(=O)N([C@@H](C)CO)C[C@H]1C	none (no result: SR-BI HDL uptake, SR-BI DiI-HDL act, CAL PDZ FP-1, CAL PDZ FP-2)
COc1cc2c(cc1NC(=O)c1cccnc1)oc1ccccc12	none (no result: SR-BI HDL uptake, SR-BI DiI-HDL act)
C(=Cc1c[nH]c2ccccc12)c1nccc2ccccc12	SR-BI HDL uptake 71
C=CCOc1c(Br)cc(/C=C2\SC(=Nc3ccccc3)NC2=O)cc1OC	SR-BI HDL uptake 72
COc1cccc(S(=O)(=O)N(C)C[C@@H]2Oc3ncc(C#Cc4ccc(C(F)(F)F)cc4)cc3C(=O)N([C@H](C)CO)C[C@@H]2C)c1	none (no result: SR-BI HDL uptake, SR-BI DiI-HDL act, CAL PDZ FP-1, CAL PDZ FP-2)
O=C(N[C@H]1CC[C@@H](CCNC(=O)C2CCC2)O[C@H]1CO)c1ccncc1	none (no result: SR-BI HDL uptake, SR-BI DiI-HDL act, CAL PDZ FP-1, miR-122 sensor, CAL PDZ FP-2)
COc1cccc(NS(=O)(=O)c2cc(C)sc2C)c1	miR-122 sensor 121.4 (no result: ARNT-TACC3 inh)
COc1ccc2c(c1)C1NC(=S)NC(C)(O2)C1C(=O)Nc1ccc(Cl)cc1 (stereo not drawn)	SR-BI HDL uptake 80 (no result: miR-122 sensor)
O=C(N/N=C/c1ccc(F)cc1)c1cc(-c2ccccn2)nc2ccccc12	none
CN(C(=O)COC(=O)c1ccc(Br)c(S(=O)(=O)N2CCOCC2)c1)C1CCCCC1	CAL PDZ FP-2 active
COC(=O)c1[nH]c2ccc(C)cc2c1NC(=O)Nc1ccccc1OC	SR-BI HDL uptake 80
O=[N+]([O-])c1ccc(N/N=C/c2c[nH]c3ccccc23)c(S(=O)(=O)Nc2ccc(Cl)cc2)c1	SR-BI HDL uptake 94, miR-122 sensor 162
O=c1[nH]c(Nc2ccccc2)cc2cc(Br)ccc12	none (no result: miR-122 sensor)
CO[C@@H]1CN(C)C(=O)c2cc(NC(=O)NC(C)C)ccc2OC[C@H](C)NC[C@@H]1C	none (no result: SR-BI HDL uptake, SR-BI DiI-HDL act, CAL PDZ FP-1, CAL PDZ FP-2)
COc1cccc(NC(=O)c2ccnc(N3CCC(C(=O)NCc4cc(OC)ccc4OC)CC3)c2)c1	SR-BI HDL uptake 79 (no result: miR-122 sensor, CAL PDZ FP-2)
O=C(c1oc2ccccc2c1N1CCCCC1)N1CCCCC1	SR-BI HDL uptake 78 (no result: CAL PDZ FP-1)
CCC(=O)N1C[C@@H](C)[C@@H](OC)CN(C)C(=O)c2ccc(NC(=O)C3CC3)cc2OC[C@H]1C	none (no result: SR-BI HDL uptake, SR-BI DiI-HDL act, CAL PDZ FP-1, miR-122 sensor, CAL PDZ FP-2)
COCN(C#N)c1nc(OC)nc(OC)n1	none
Oc1nc(Nc2cccc(Cl)c2)sc1/C=C1\C=Nc2ccccc21	none (no result: CAL PDZ FP-2)
COCCn1c(=O)[nH]c(=O)c2c1nc(-c1ccc(-c3ccc(Cl)cc3[N+](=O)[O-])o1)n2Cc1ccccc1	none (no result: miR-122 sensor)
CC/C(=N\NC(=O)c1ccc(CN(C)S(=O)(=O)c2ccc(C)cc2)cc1)c1ccc(OC(F)F)cc1	SR-BI HDL uptake 80
CCN1C(=O)/C(=c2\o/c(=C3\C=Cc4ccccc4N3CC)c(=O)n2CC)SC1=S	none
CN1CCS/C1=C/C=C1/SC(=S)N(Cc2ccccc2)C1=O	none (no result: miR-122 sensor)
COc1cccc(OCC(=O)Nc2cc(Cl)ccc2Oc2ccccc2)c1	SR-BI HDL uptake 87 (no result: miR-122 sensor)
